Data set [1] can be described thus: melting temperature; fluorescence melt of hairpins on a sequencing array, two-state fit, raised by 9.35 °C to match UV melts. As to conditions: sodium 0.088 M. In short, it runs like this: (§1)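 Folding enthalpy and melting temperature come from bootstrapped two-state fits to Cy3 fluorescence of library hairpins carrying annealed Cy3 and quencher oligos on a sequenced MiSeq flow cell. Imaging was done in 50 mM Na-HEPES pH 8.0, 25 mM NaCl, stepping by 2.5 °C up to 60 °C, and signals were normalised to pre-quench Cy3 and to control constructs. Results of four replicates were combined by inverse variance, and fitted temperatures were raised by 9.35 °C to match UV melts.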

Data set [2] in a line: folding enthalpy; higher = less favourable; fluorescence melt of hairpins on a sequencing array, two-state fit. As to conditions: sodium 0.088 M. In short, it runs like this: as §1

The source of these data is the array DNA melting data of Ke et al. (doi:10.1101/2024.01.08.574731).

Regarding GCCTTGCGAAAGCAGAGC ((..(((....)))..)), the Tm in data set [1] came to 51.2 °C. Besides, the folding enthalpy in data set [2] was -11.7 kcal/mol.

GCCTTGCGAAAGCCAGGC ((((.((....)).)))): the Tm in data set [1] was 62.6 °C. Besides, in data set [2], the folding enthalpy is -31.4 kcal/mol.

Regarding GCCTTGCGAAAGCTAGGC ((((.((....)).)))), the Tm in data set [1] was 67.2 °C. The folding enthalpy in data set [2] is -44.4 kcal/mol.

Consider GCCTTGGAAACAAGGC ((((((....)))))), for which the Tm in data set [1] is 67.8 °C. Moreover, in data set [2], the folding enthalpy is -34.6 kcal/mol.

For GCCTTGGGAAACCAAAGC ((.((((....)))).)), the Tm in data set [1] was 37.6 °C. In addition, the folding enthalpy in data set [2] is -18 kcal/mol.

GCCTTGGGAAACCAAGGC (((((((....))))))): the Tm in data set [1] came to 68.8 °C. Further, the folding enthalpy in data set [2] is -44.1 kcal/mol.

Consider GCCTTGGGAAACTAAGGC (((((.(....).))))), for which the Tm in data set [1] came out at 50.9 °C. In addition, in data set [2], the folding enthalpy was -34.7 kcal/mol.

As to GCCTTGGGAAACTAGGGC (((.(.(....).).))), the Tm in data set [1] was determined as 36.5 °C. For the same sequence, in data set [2], the folding enthalpy is -30.1 kcal/mol.

In the case of GCCTTGTCGAAAGACGGC (((..(((....)))))), the Tm in data set [1] is 47.8 °C. In data set [2], the folding enthalpy was -18 kcal/mol.

For GCCTTTCGAAAGAAGGC (((.(((....)))))), the Tm in data set [1] was found to be 50.4 °C. Also, the folding enthalpy in data set [2] was -29.1 kcal/mol.

GCCTTTGGAAACGAAGGC (((((.(....).))))): the Tm in data set [1] stood at 51.6 °C. Also, in data set [2], the folding enthalpy was -35.4 kcal/mol.

Turning to GCGAAAAGTCGC ((((....)))), the Tm in data set [1] was determined as 41.7 °C. For the same sequence, the folding enthalpy in data set [2] was -12.1 kcal/mol.

Regarding GCGAAACCGAAAGGTCGC (((..(((....)))))), the Tm in data set [1] stood at 54.4 °C. Besides, the folding enthalpy in data set [2] is -29.9 kcal/mol.

Regarding GCGAAAGATCGC ((((....)))), the Tm in data set [1] came to 39.9 °C. In data set [2], the folding enthalpy is -12.4 kcal/mol.

As for GCGAAAGGAAACCTTCGC (((((.(....).))))), in data set [1], the Tm was determined as 48.8 °C. In addition, the folding enthalpy in data set [2] is -34.4 kcal/mol.

Regarding GCGAACACGAAAGTGCGC (((..(((....)))))), the Tm in data set [1] is 51 °C. In data set [2], the folding enthalpy is -21.2 kcal/mol.

GCGAACCATCGC ((((....)))): the Tm in data set [1] is 47.7 °C. Moreover, in data set [2], the folding enthalpy was -18.7 kcal/mol.

For the sequence GCGAACCGAAAGGTACGC (((.(((....))).))), the Tm in data set [1] is 64.3 °C. In addition, the folding enthalpy in data set [2] is -45.7 kcal/mol.

In the case of GCGAACCGAAAGGTCCGC (((.(((....))).))), the Tm in data set [1] came to 62.8 °C. Further, the folding enthalpy in data set [2] is -44.5 kcal/mol.

Turning to GCGAACGAAAGTTCCCGC ((((((....)))..))), the Tm in data set [1] amounted to 36.7 °C. Also, the folding enthalpy in data set [2] is -16.3 kcal/mol.

As for GCGAACGGAAACGTTCAC (.(((((....))))).), in data set [1], the Tm is 46.1 °C. The folding enthalpy in data set [2] was -14.4 kcal/mol.

Take GCGAACGGTCGC ((((....)))): the Tm in data set [1] worked out at 47.7 °C. Moreover, in data set [2], the folding enthalpy was -30.9 kcal/mol.

For the sequence GCGAAGACTCGC ((((....)))), the Tm in data set [1] was determined as 44.8 °C. Besides, the folding enthalpy in data set [2] is -15.8 kcal/mol.

In the case of GCGAAGCGAAAGCATAGC ((.(.((....)).).)), the Tm in data set [1] worked out at 52.5 °C. The folding enthalpy in data set [2] is -15.7 kcal/mol.

On to GCGAAGCGAAAGCATCGC ((((.((....)).)))), for which the Tm in data set [1] worked out at 61.1 °C. Moreover, the folding enthalpy in data set [2] is -17.4 kcal/mol.

In the case of GCGAAGCGAAAGCCCCGC (((..((....))..))), the Tm in data set [1] was 36.3 °C. Moreover, the folding enthalpy in data set [2] is -7.44 kcal/mol.

For the sequence GCGAAGCGAAAGCGTCGC ((((.((....)).)))), the Tm in data set [1] amounted to 68.7 °C. For the same sequence, in data set [2], the folding enthalpy is -21.3 kcal/mol.

Regarding GCGAAGCGAAAGCTAGGC ((..(((....)))..)), in data set [1], the Tm was determined as 40.9 °C. Besides, in data set [2], the folding enthalpy is -5.32 kcal/mol.

Regarding GCGAAGCGAAAGCTCAGC ((..(((....)))..)), in data set [1], the Tm came to 41.1 °C. Besides, in data set [2], the folding enthalpy was -7.68 kcal/mol.

In the case of GCGAAGCGAAAGCTCGC (((.(((....)))))), the Tm in data set [1] came to 67.1 °C. Also, in data set [2], the folding enthalpy was -24.3 kcal/mol.

Consider GCGAAGCGAAAGCTGTGC ((..(((....)))..)), for which the Tm in data set [1] was 46.5 °C. Further, the folding enthalpy in data set [2] was -8.75 kcal/mol.

On to GCGAAGGATCGC ((((....)))), for which the Tm in data set [1] was found to be 59.7 °C. For the same sequence, the folding enthalpy in data set [2] was -9.71 kcal/mol.

As to GCGAAGGGAAACCTTTGC ((.((((....)))).)), the Tm in data set [1] amounted to 49.8 °C. Also, the folding enthalpy in data set [2] is -34.6 kcal/mol.

Regarding GCGAAGGTTCGC ((((....)))), in data set [1], the Tm came to 50.4 °C. Further, in data set [2], the folding enthalpy was -20.8 kcal/mol.

On to GCGAAGTTCGC ((((...)))), for which, in data set [1], the Tm came to 46.4 °C. The folding enthalpy in data set [2] was -17 kcal/mol.

On to GCGAATACTCGC ((((....)))), for which the Tm in data set [1] turned out to be 46.2 °C. Besides, in data set [2], the folding enthalpy is -22.1 kcal/mol.

Regarding GCGAATCTCGC ((((...)))), the Tm in data set [1] was 47.4 °C. Moreover, the folding enthalpy in data set [2] is -19.7 kcal/mol.

As for GCGAATGCTCGC ((((....)))), the Tm in data set [1] came out at 57.7 °C. In addition, the folding enthalpy in data set [2] is -11.5 kcal/mol.

Turning to GCGAATGGAAACATTTGC ((.((((....)))).)), the Tm in data set [1] came to 49.5 °C. Besides, the folding enthalpy in data set [2] is -33.6 kcal/mol.

GCGAATTCGAAAGAACGC (((..(((....)))))): in data set [1], the Tm is 40.5 °C. Also, the folding enthalpy in data set [2] is -20.4 kcal/mol.

On to GCGACAGGAAACCGTCGC (((((.(....).))))), for which, in data set [1], the Tm amounted to 58.8 °C. Further, the folding enthalpy in data set [2] was -43.4 kcal/mol.

Consider GCGACAGGAAACTACCGC (((..((....))..))), for which the Tm in data set [1] is 31.6 °C. For the same sequence, in data set [2], the folding enthalpy was -20.5 kcal/mol.

In the case of GCGACAGGAAACTATCGC ((((.((....)).)))), the Tm in data set [1] amounted to 43.7 °C. Moreover, the folding enthalpy in data set [2] was -31.9 kcal/mol.

Consider GCGACATGTCGC ((((....)))), for which, in data set [1], the Tm was 63.8 °C. Besides, in data set [2], the folding enthalpy was -37 kcal/mol.

Regarding GCGACCACGAAAGTGCGC (((..(((....)))))), in data set [1], the Tm was determined as 48.5 °C. In addition, the folding enthalpy in data set [2] was -20.9 kcal/mol.

Take GCGACCCCGAAAGGGCGC (((..(((....)))))): the Tm in data set [1] was 67.7 °C. Moreover, the folding enthalpy in data set [2] is -29.1 kcal/mol.

In the case of GCGACCCCTCGC ((((....)))), the Tm in data set [1] stood at 50.1 °C. Further, the folding enthalpy in data set [2] is -23.4 kcal/mol.

For GCGACCCTCGC ((((...)))), in data set [1], the Tm is 49.4 °C. For the same sequence, the folding enthalpy in data set [2] is -20.7 kcal/mol.

For GCGACCGAAAGGTCTCGC ((((((....)))..))), the Tm in data set [1] was 50.2 °C. For the same sequence, in data set [2], the folding enthalpy was -14.6 kcal/mol.

Take GCGACCGGAAACGACCGC (((..((....))..))): the Tm in data set [1] was found to be 41.8 °C. Further, the folding enthalpy in data set [2] was -27.4 kcal/mol.

As to GCGACCGGAAACGATCGC ((((.((....)).)))), the Tm in data set [1] was found to be 55 °C. Moreover, in data set [2], the folding enthalpy is -38.7 kcal/mol.

For the sequence GCGACCGGAAACGGCCAC (.(.(((....))).).), in data set [1], the Tm came out at 32.5 °C. The folding enthalpy in data set [2] was -14.4 kcal/mol.

Consider GCGACCGTCGC ((((...)))), for which the Tm in data set [1] turned out to be 45.5 °C. Further, the folding enthalpy in data set [2] was -26.8 kcal/mol.

Turning to GCGACCTATCGC ((((....)))), the Tm in data set [1] was 49.3 °C. In addition, the folding enthalpy in data set [2] is -28.4 kcal/mol.

For GCGACGCGAAAGCAGCGC (((..((....))..))), in data set [1], the Tm stood at 65.7 °C. Further, the folding enthalpy in data set [2] was -30.3 kcal/mol.

With GCGACGCGAAAGCCTCGC ((((.((....)).)))), the Tm in data set [1] is 60.4 °C. Further, the folding enthalpy in data set [2] was -33.3 kcal/mol.

With GCGACGCGAAAGCCTGGC ((.(.((....)).).)), in data set [1], the Tm came out at 28.1 °C. Further, the folding enthalpy in data set [2] was -5.89 kcal/mol.
